Data published in PubChem BioAssay.
Inconclusive results are not listed.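 Rule for the calls, unless noted: active = viability increase at or above a cutoff of the median across tested compounds plus 3 SD (cut at about 8.5% in these data, passing the limit was not always enough); inconclusive = some gains above the cutoff, reason not given; inactive = the rest.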

Tests used:
[1] = S. cerevisiae growth inhibition in permissive medium (OD615), pilot counter-assay for S. cerevisiae lifespan shortening project, permissive growth control (AID 705;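 active = growth inhibition above 25% in both replicates, a cutoff set 3 SD above the mean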); details: OD615, 24 h, at 10 µM, hits give high values
Outline: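 assay system = Saccharomyces cerevisiae strain carrying genetically modified DeaD replicative-lifespan system | medium = SC raffinose/galactose permissive medium | dosing = 10 µM single dose, 0.25% DMSO | schedule = 24 h compound exposure at 30 °C after 4 h pre-growth | measured by = OD at 615 nm | read-out basis = growth inhibition from lowered OD615 after 24 h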

[2] = S. cerevisiae growth inhibition in restrictive medium, OD615, pilot screen, restrictive growth control, yeast lifespan reduction project (AID 706;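 active = growth inhibition above a set limit, 3 SD over mean compound inhibition, in both replicates, cut at about 43% in these data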;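 note: modified DeaD lifespan yeast strain shifted to restrictive glucose medium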); details: OD615, 48 h, at 10 µM, hits give high values
Outline: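 Buffer or medium: CSMM-D glucose medium. Material: genetically modified Saccharomyces cerevisiae, DeaD replicative lifespan assay strain. Times: 48 h compound exposure at 30 °C. Measured by: optical density at 615 nm.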

[3] = doxorubicin toxicity protection in MRP-1 cells – H69AR cells, CellTiter-Glo, duplicate, MRP-1 activator project, pilot screen (AID 807); details: H69AR viability with doxorubicin, CellTiter-Glo luminescence; at 10 µM; hits give high values;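 note: compound pretreatment 18-22 h then 72 h combined with doxorubicin; 0% = doxorubicin alone and 100% = vehicle without doxorubicin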
[4] = viability of HCT116 without oncogenic beta-catenin – human colon tumor cells, pilot screen (AID 823;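 active = cell viability at or below a set limit in both duplicate runs, the limit being the all-compound median minus 4 SD, cut at about 23% in these data, passing the limit was not always enough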;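 note: 0% = wells killed by 20 µM Hyamine and 100% = untreated DMSO cell wells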); details: HCT116 beta-catenin knockout viability, CellTiter-Glo, 60 h; at 10 µM; hits give low values
[5] = RAM pathway blockade in budding yeast – dse1pr::URA3 reporter, 5-FOA selection, pilot screen (AID 869;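 active = inhibition over a set limit, the all-compound mean plus 3 SD, in both replicate runs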;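 note: 0% = DMSO wells with no growth and 100% = 10 µM 1-NA-PP1 with full growth; RAM network block rescues cells from 5-FOA so hits raise OD615 growth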); details: S. cerevisiae dse1pr::URA3 5-FOA growth, OD615, 2 d; at 10 µM; hits give high values; strain carries analog-sensitive mutant Cbk1 kinase
[6] = viability of PTEN-null HCT116 cells – cell-based, HCT116 clonal line, CellTiter-Glo, pilot screen (AID 824;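 active = viability at or below 27.92% in each of two runs, the all-compound median minus 4 SD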;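 note: 0% = 20 µM Hyamine control and 100% = vehicle cell control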); details: HCT116 PTEN-deleted viability, 60 h, at 10 µM, hits give low values

O=C(CCCCn1c(=O)[nH]c2ccsc2c1=O)NCC1CCCO1 (stereo unspecified)
inactive: growth inhibition [1] 2.62% | growth inhibition [2] -0.86% | viability increase [3] -3.45% | viability [4] 97.1% | inhibition [5] 1.61%

COc1ccc(C(=O)/C=C/Nc2cc(C)on2)cc1
inactive: growth inhibition [1] -11.9% | growth inhibition [2] -11.9% | viability increase [3] -0.71% | viability [6] 97%

CCOC(=O)CSc1nc2c(c(=O)n(C)c(=O)n2C)n1Cc1ccccc1F
inactive: growth inhibition [1] -8.61% | growth inhibition [2] 2.55% | viability increase [3] 0.38% | viability [4] 95.9% | viability [6] 93.6% | inhibition [5] 2%

Cc1noc(/C=C/NCc2cccnc2)c1S(=O)(=O)N(C)CC(=O)N1CCc2ccccc21
inactive: growth inhibition [1] -10.2% | growth inhibition [2] -7.69% | viability increase [3] -3.19% | viability [4] 91.2% | viability [6] 86.4% | inhibition [5] 2.5%
